Measured values gathered from unrelated publications.
Lines come from different studies, so protocols differ.
Target: Serine/threonine-protein kinase VRK2 (VRK2, Homo sapiens, UniProt Q86Y07)

| Compound | test | conditions | remaining binding |
| --- | --- | --- | --- |
| CN(c1nccc(-c2cnn3ncccc23)n1)C1CC1 | binding | 1 µM | 100% |
| Nc1ncc2c(n1)-c1c([nH]c3ccc(C#CC4CC4)cc13)CCCC2 | binding, competition with immobilised ligand | 1 µM | 100% |
| O=C(N1CCS(=O)(=O)CC1)N1C[C@H](c2ccc(OC(F)(F)F)cc2)C[C@H](c2nc(C3CC3)no2)C1 | cell-free assay, competition with immobilised ligand | 1 µM | 90% |
| C[C@@H](c1ccc(-n2cnc3c(N)ncnc32)cc1)N1CCc2nn(C)c(Cc3ccccc3)c2C1=O | binding, competition with immobilised ligand | 0.1 µM | 47% |
| CN(CCCC(F)(F)F)c1nccc(-c2cnn3ncccc23)n1 | binding | 1 µM | 100% |
| Cc1noc([C@H]2C[C@@H](c3ccc(C(F)(F)F)cc3)CN(C(=O)N3CCS(=O)(=O)C3)C2)n1 | cell-free assay, competition with immobilised ligand | 1 µM | 91% |
| Cc1cnn2ncc(-c3ccnc(N(C)C)n3)c2c1 | binding | 1 µM | 96% |
| O=C(NCCCN1CCOCC1)c1ccc(Nc2nccc(-c3cc4ccccc4s3)n2)cc1 | binding, competition with immobilised ligand | 1 µM | 100% |
| c1cncc(-c2cccc(Nc3nccc(NC4CCCCC4)n3)c2)c1 | binding, competition with immobilised ligand | 10 µM | 82% |
| COc1cnc(Nc2cccc(S(N)(=O)=O)c2)nc1N1CCN(c2ccccc2)C(=O)C1 | binding, competition with immobilised ligand | 1 µM | 89% |
| CC1=C(C#N)C(c2ccc3c(c2)c(NC(=O)c2ccccc2C)nn3C)C(C#N)=C(C)N1 | cell-free assay, competition with immobilised ligand | 1 µM | 72% |
| CN(C)c1nccc(-c2cnc3ncccn23)n1 | binding | 1 µM | 64% |
| COc1cnc(Nc2cccc(S(N)(=O)=O)c2)nc1N1CCN(c2ccccc2)CC1 | binding, competition with immobilised ligand | 1 µM | 69% |
| CNC(=O)Nc1ccc2c(c1)[C@@]1(CC2)OC(=O)N(CC(=O)N(Cc2ccc(F)cc2)[C@@H](C)C(F)(F)F)C1=O | cell-free assay, competition with immobilised ligand | 1 µM | 97% |
| C=CC(=O)N1CCC(C(=O)NCC(=O)N2CCN(c3nc(-c4cnc(N)nc4C(F)F)nc(N4CCOCC4)n3)CC2)CC1 | binding, competition with immobilised ligand | 1 µM | 93% |
| O=C(c1ccc(Nc2nccc(-c3cc4ccccc4s3)n2)cc1)N1CCC(N2CCCC2)CC1 | binding, competition with immobilised ligand | 1 µM | 35% |
| CN(C)c1ncc(F)c(-c2cnn3ncccc23)n1 | binding | 1 µM | 100% |
| Cc1c(NC(=O)c2cc(C(N)=O)nc3cc(F)ccc23)c(C(F)(F)F)nn1Cc1ccc(C(C)(C)C)cc1 | cell-free assay, competition with immobilised ligand | 1 µM | 95% |
| N[C@H]1CCN(c2nccc(-c3cnn4ncccc34)n2)C1 | binding | 1 µM | 83% |
| O=C(NCCCN1CCOCC1)c1ccc(Nc2ncc(Cl)c(-c3ccc(Cl)s3)n2)cc1 | binding, competition with immobilised ligand | 1 µM | 64% |
| CCCCN(CCCC)C(=O)CN1C[C@@H](c2cc(OC)c3c(c2)OCO3)[C@H](C(=O)O)[C@H]1CC(C)(C)CCC | cell-free assay, competition with immobilised ligand | 1 µM | 95.4% |
| C[C@H]1CCN(c2nccc(-c3cnn4ncccc34)n2)C1 | binding | 1 µM | 81% |
| O=C(NCC1CCOCC1)c1n[nH]cc1NC(=O)c1c(F)cccc1F | binding, competition with immobilised ligand | 1 µM | 100% |
